# Screening data as filed in PubChem BioAssay.
# Many of the other results were omitted from the sample, so hits are more common in it than they were.
# UPR CHOP act = activators of apoptotic arm of unfolded protein response (CHOP); 330,000 tested, 0.34% active; CHO-CHOP luciferase reporter, UPR activation, luminescence; percent of tunicamycin response over DMSO baseline; activation, % at 10 µM; AID 449763;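 active means at 10 µM dose, activation of 40% or more, normalized to positive control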;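 further: 100% = tunicamycin at 10 µg/mL and 0% = DMSO alone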
#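 Test system: CHO CHOP reporter cells. Input: 500 CHO-CHOP cells per well. Medium: F12 with 10% FBS. Technique: luciferase luminescence. Measure: percent activation relative to tunicamycin control. Dosing: 10 µM compound, 0.5% DMSO. Timing: 16-18 h cell attachment, then 6 h compound exposure, 37 °C.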
# V-ATPase pH = yeast V-ATPase proton transport regulation by pHLuorin | S. cerevisiae, pHLuorin cytosolic pH fluorescence | response, % at 10 µM | 350,000 tested, 0.37% active | AID 504577; in the data active means response mostly above about 7.3%, no sharp cut-off; inactive means mostly below about 5.4%; further: actives read high
# TbMetRS inhib = blocks T. brucei methionyl-tRNA synthetase activity | 360,000 tested, 0.4% active | purified T. brucei MetRS, ATP depletion, Kinase-Glo luminescence | inhibition, % at 11.9 µM;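 active means inhibition above a per-plate cutoff of the control wells' mean inhibition plus 3 SD, cut at about 5.5% in these data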;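 further: 0% = DMSO wells median and 100% = median of wells with control inhibitor compound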
#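 Measured by: Kinase-Glo luciferase luminescence reporting remaining unconsumed ATP. Material: purified T. brucei MetRS enzyme. Doses: 11.9 µM compound single dose, 0.9% DMSO. Medium: HEPES buffer containing pyrophosphatase, BSA, spermine, DTT. Times: 15 min preincubation, 2 h reaction, all 25 °C. Reagent: methionine, ATP and bulk E. coli tRNA.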
# CHOP inh = blocks CHOP induction under ER stress; CHO-K1 CHOP-promoter luciferase, tunicamycin-induced, 15-18 h; inhibition, % at 10 µM; 220,000 tested, 3.8% active; AID 2732;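 active means compounds that reduced the stress-induced luciferase reporter signal by more than about 70% of percent inhibition, limit read from the data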;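 further: 0% = tunicamycin plus vehicle and 100% = wells without tunicamycin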
# UPR XBP1 act = activators of adaptive arm of unfolded protein response (XBP1). 330,000 tested, 0.33% active. CHO-XBP1 luciferase reporter, IRE1-XBP1 UPR activation, luminescence; percent of tunicamycin response, DMSO as zero. activation, % at 20 µM. AID 463104;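 active means versus positive control, 20 µM dose yields 30% or more activation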;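 further: 100% = tunicamycin at 10 µg/mL and 0% = DMSO only wells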
#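 incubation = overnight seeding at 37 °C, 6 h compound treatment at 37 °C | assay system = CHO-XBP1 cells stably carrying IRE1-XBP1-driven luciferase reporter | input = 1000 cells per well | detection = luciferase luminescence | dosing = single point, 20 µM final compound, 1% DMSO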
# Active calls of the source: *; · = not tested or not shown.
SMILES,UPR CHOP act,V-ATPase pH,TbMetRS inhib,CHOP inh,UPR XBP1 act
O=C(Cc1csc(-c2ccccc2)n1)Nc1ccc(C(F)(F)F)cc1,0,-6,-1,83*,-1
Cc1cccc(C(=O)OCC(=O)NN2C(=O)NC3(CCC(C)CC3)C2=O)c1O (stereo not drawn),0,1,0,·,0
Cc1ccc(/C=C(\CCC(=O)O)c2nc3ccccc3s2)cc1[N+](=O)[O-],4,0,0,35,2
CCC(C)[C@H](NC(=O)N1CCN(c2cccc(C(F)(F)F)c2)CC1)C(=O)OC (stereo partly drawn),-2,1,-1,81*,-4
CC(C)N1C(=O)S/C(=C/c2ccc(Sc3nc4ccccc4[nH]3)o2)C1=O,7,-5,0,70*,-1
CC(C)c1cc(C(=O)Nc2cc(Br)ccc2O)no1,2,7,0,78*,3
C=CCn1c(SCC(=O)NC(=O)NCc2ccco2)nc2sc(CC)cc2c1=O,0,1,0,83*,-2
Cn1ncc2c(N3CCN(c4ccc(Cl)c(Cl)c4)CC3)ncnc21,2,2,0,84*,0
O=C(C1CCN(c2nnc(-n3cccc3)s2)CC1)N1CCN(c2cccc(C(F)(F)F)c2)CC1,-2,-2,0,77*,-3
C=CC[n+]1ccc(/C=C2\C=Cc3cc(C)ccc3N2CC)c2ccccc21,·,-2,-3,75*,·
COc1ccccc1N1CCN(S(=O)(=O)c2ccc3c(c2)n(C)c(=O)n3C)CC1,-2,-1,1,31,-3
CC(=O)Nc1nc(C)c(-c2csc(Nc3cccc([N+](=O)[O-])c3)n2)s1,4,0,-2,95*,3
COC(=O)c1cc(C(=O)c2ccc(Cl)cc2Cl)cn1C,4,8,1,72*,-1
CCc1noc(C)c1C(=O)Nc1nc(-c2ccc(Cl)cc2Cl)cs1,-2,1,1,73*,-1
COc1ccc(C2(OC)Oc3cc(OC)ccc3C(=O)C2(O)OC)cc1 (stereo not drawn),·,-14,0,·,·
CCCCN1C(=O)c2ccc(C(=O)Nc3cccc(C)c3C)cc2C1=O,2,3,3,76*,1
CCCCOc1ccc(/C=C/C(=O)OCC(=O)NC2CCS(=O)(=O)C2)cc1OCC (stereo not drawn),0,1,0,·,-1
C=Cc1ccc(Cn2c(C)c(C(=O)NCc3ccc(Cl)c(Cl)c3)sc2=O)cc1,·,·,0,·,·
O=[N+]([O-])c1ccc2c(c1)N([O-])C1(CCCCC1)[N+]2=O,·,2,·,95*,·
CC(=O)NN1C(=O)/C(=C/c2ccc(C(C)C)cc2)SC1=S,3,-2,0,27,-1
CC1=C(N2CCCCC2)CCC1=O,4,-3,0,·,-1
Cc1cnc(C(=O)N2CCN(S(=O)(=O)c3cc(C(F)(F)F)cc(C(F)(F)F)c3)CC2)cn1,·,2,0,·,·
COC(=O)c1sc(N2C(=O)c3oc4ccccc4c(=O)c3C2c2cccc(O)c2)nc1C (stereo not drawn),0,-6,-1,75*,-1
CN(CCOc1ccc(Cl)cc1)C(=O)c1cccc(S(=O)(=O)N2CCN(c3ccccc3)CC2)c1,·,-4,0,·,·
O=C1c2ccccc2C(=Cc2cccnc2)c2ccccc21,·,-4,0,·,·
SMILES,UPR CHOP act,V-ATPase pH,TbMetRS inhib,CHOP inh,UPR XBP1 act
CC(=O)c1ccc(OC(C)C)c(CSC(=N)N)c1,-2,-2,1,18,2
CCC1NC(=O)c2cccnc2-n2c1nc1cc(F)ccc1c2=O (stereo not drawn),·,2,-1,·,·
CCc1nc2ccc(C(=O)NCCCn3ccnc3)cn2c1N(C)Cc1ccc(OC)cc1,·,·,0,·,·
O=C(O)CCNC(=O)/C(=C/C=C/c1ccccc1)NC(=O)c1ccccc1,-1,-2,0,74*,-4
CCC(C)c1ccc(NC(=S)NC2CCN(Cc3ccccc3)CC2)cc1 (stereo not drawn),0,1,-1,87*,-2
COc1cccc(N(C(=O)CCl)C(C(=O)NCCc2ccccc2)c2cccs2)c1 (stereo not drawn),·,0,0,-3,·
CC1=C(C(=O)OCc2ccc(C)cc2)C(c2ccc(O)c([N+](=O)[O-])c2)NC(=O)N1 (stereo not drawn),2,·,0,-7,-2
CC(C)(C)C(=O)/C=c1\[nH]c(=O)/c(=C\c2ccc(F)cc2)s1,3,1,0,81*,-2
NC(=O)c1ccc(C(F)(F)F)n(Cc2cccc(Cl)c2)c1=O,0,3,-1,72*,1
COC(=O)Oc1ccc(/C=N/NC(=O)CSCc2ccc(Cl)cc2)cc1OC,-1,0,0,78*,-1
Cn1c(-c2ccccc2)cnc1SCC(=O)N1CCCc2ccccc21,2,-3,1,19,7
COc1ccc(S(=O)(=O)/N=C2\C=C(Nc3ccc(O)cc3)C(=O)c3ccccc32)cc1,-2,0,2,·,-7
COC(=O)/C=C1\C(=O)N(c2nc3ccc(OC)cc3s2)C(=S)N1c1ccc(F)cc1,73*,·,·,43,14
CCOC(=O)c1c(NC(C)=O)sc2c(O)cccc12,-3,4,0,33,1
CCCCN(CCCC)c1ncnc2nc[nH]c12,-1,-1,0,54,-1
Cc1cccc(S(=O)(=O)Nc2ccc(C)c3c2OC(C)(C)C3)c1,6,8,0,34,-2
Cc1cccnc1NC(=O)c1cc2ccccc2oc1=O,-7,-4,0,90*,-5
COc1cc(C(=O)NCc2ccc(-c3nc4ccccc4o3)cc2)cc(OC)c1OC,4,1,0,71*,8
O=C(O)c1ccc(OCc2ccc(C(=O)O)o2)cc1,0,2,0,·,1
C/C(N)=C(/C#N)C(=O)COC(=O)CNS(=O)(=O)c1c(F)cccc1F,-1,-2,0,-14,2
COc1cc(S(=O)(=O)N2CC(=O)Nc3ccccc32)ccc1NC(C)=O,2,8,0,·,-5
CC(C)C[C@@H]1O[C@H](C(C)C)Cc2[nH][nH]c(=O)c21,·,·,-1,·,·
Cc1nn(C(=O)CNS(=O)(=O)c2ccccc2)c(C)c1Sc1ccc(Cl)cc1,-1,-1,0,82*,1
COC(=O)C1=COC(OC2OC(CO)C(O)C(O)C2O)C2C(C)CC(=O)C12 (stereo not drawn),·,·,0,·,·
C=CCn1c(-c2cc(-c3ccc(C)cc3)nc3ccccc23)n[nH]c1=S,2,-3,0,70*,6
CCCCCCn1c(COc2ccccc2F)nnc1SCC(=O)NC1CCS(=O)(=O)C1 (stereo not drawn),·,-1,0,·,·
